Screens as filed in PubChem BioAssay.
FGF22 binding-1 = FGF22 (human) thermal shift binding; hit rate 1.5% among 340,000; AID 651658; Q9HCT0; recombinant FGF22 thermal shift, SYPRO orange fluorescence; percent of sucrose octasulfate shift, DMSO zero; activity (Tm shift, normalised), % at 9.99 µM;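 active means mean Tm shift, scaled 0 neutral to 100 positive control, at about 1.3% or above, every replicate too, limit read from the data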
Target sequence (Q9HCT0 whole entry, looked up): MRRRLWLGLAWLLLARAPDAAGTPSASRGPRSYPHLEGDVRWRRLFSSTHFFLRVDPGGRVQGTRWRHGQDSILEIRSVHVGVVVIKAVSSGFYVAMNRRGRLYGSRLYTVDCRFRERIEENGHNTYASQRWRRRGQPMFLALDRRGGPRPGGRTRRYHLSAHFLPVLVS
PGC1a acetyl inh = lowers PGC1a acetylation signal in U2OS cells; hit rate 0.17% among 350,000; inhibition, % at 15.6 µM; AlphaScreen anti-acetyl-lysine; with virally co-expressed GCN5 acetyltransferase;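 active means every replicate shows inhibition of at least 40%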
ERAP1 HTS inh = inhibitors of human ERAP1 aminopeptidase | recombinant ERAP1, Leu-AMC fluorescence, 60 min | inhibition, % at 10.7 µM | hit rate 0.15% among 340,000;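 active means mean replicate inhibition of at least 30%, or all replicates individually reaching that 30% level; inactive means mean below 30% and not every replicate reaching it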
SIRT5 block = inhibitors of human sirtuin-5 desuccinylase; hit rate 1.1% among 330,000; Purified SirT5, succinyl-peptide AMC, trypsin-coupled fluorescence; inhibition, % at 15 µM; Q9NXA8; in the data active means inhibition above about 15%
Target sequence (Q9NXA8 whole entry, looked up): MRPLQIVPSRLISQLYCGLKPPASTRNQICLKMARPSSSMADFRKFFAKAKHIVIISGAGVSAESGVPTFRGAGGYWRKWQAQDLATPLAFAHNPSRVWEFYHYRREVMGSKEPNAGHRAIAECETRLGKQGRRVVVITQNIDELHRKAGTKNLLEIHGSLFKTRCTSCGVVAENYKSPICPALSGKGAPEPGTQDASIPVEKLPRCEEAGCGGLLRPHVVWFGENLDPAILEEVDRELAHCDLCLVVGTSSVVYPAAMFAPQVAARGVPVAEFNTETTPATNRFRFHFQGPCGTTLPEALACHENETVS
FN deposition inh = fibronectin deposition inhibition. AH1F fibroblasts, Alexa488-fibronectin deposition fluorescence, overnight. inhibition, % at 12.6 µM. AID 743247. hit rate 0.086% among 350,000;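 active means mean inhibition across replicates of 30% or more, regardless of how many single replicates reach that level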
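Material: AH1F fibroblasts assembling fluorescent fibronectin matrix; amount: 10000 AH1F cells/well; medium: DMEM, 2% serum; reagent: Alexa488-fibronectin, 24 nM final in well; dosing: single compound dose, delivered by pin transfer; incubation: 1 h adhesion, overnight exposure; detection: fluorescence after three HBSS washes, excitation 485 nm, emission 525 nm; measure: fibronectin deposition inhibition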
FGF22 binding-2 = binders of human FGF22 by thermal shift. shares compounds with FGF22 binding-1. recombinant FGF22 thermal shift, SYPRO orange fluorescence. thermal shift activity, °C (ΔTm) at 38 µM. hit rate 2% among 1,000. AID 720646;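 active means fitted rise in melting shift crosses a set limit at or below the top valid dose tested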
FGF22 TSA = FGF22 (human) binding by thermal shift; Thermal shift assay, SYPRO orange, melting temperature shift; shares compounds with FGF22 binding-1; 50 tested, under 10 active; Tm shift (activity), % at 38 µM;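 active means compounds whose fitted dose curve of melting temperature shift rises past a set threshold within the tested doses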
TSA no protein = compound-only SYPRO artifact for FGF22 binders. shares compounds with FGF22 binding-1. compound-only SYPRO orange thermal shift counter-screen, no protein. AC50, µM (series often up to 38 µM). hit rate 2% among 1,000. AID 743019;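 active means rising signal whose fitted curve reaches the 0.54 level within the top valid dose, showing a melting point, actives reach about 13 µM in these data; inactive means the rest, including activity in the opposite direction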; further: value is where the raw curve crosses a fixed level and not half-maximal
Hits are given with their value; i = inactive; nt = no result given; ! = not active in a repeat. An excerpt weighted towards active compounds, which were near 2.2% of everything screened.

SMILES | FGF22 binding-1 | PGC1a acetyl inh | ERAP1 HTS inh | SIRT5 block | FN deposition inh | FGF22 binding-2 | TSA no protein | others
Oc1ccccc1C=NC(c1ccccc1)C(O)c1ccccc1 (stereo not given) | nt | i | nt | nt | nt | nt | nt
O=c1c2cc([N+](=O)[O-])cc([N+](=O)[O-])c2[nH]n1-c1ccccc1 | 1.8 | i | i | i | i | i | i
COc1ccc(NC(=O)Nc2ccc3c(c2)C(=O)N([C@H](C)CO)C[C@H](C)[C@H](CN(C)C(=O)Nc2cccc4ccccc24)O3)cc1 | i | i | i | i | i | nt | nt
CNC(=O)C[C@@H]1CC[C@H]2[C@H](COc3ccc(NC(=O)Nc4ccc(C)cc4)cc3C(=O)N2C)O1 | i | i | i | i | i | nt | nt
O=C(N[C@@H]1C=C[C@H](CC(=O)N2CCCCC2)O[C@@H]1CO)c1cccc(F)c1 | 1.3 | i | i | i | nt | i | i
O=C(CN1CCOCC1)NCC[C@@H]1CC[C@H](NC(=O)Nc2ccc(Cl)cc2)[C@H](CO)O1 | i | i | i | i | nt | nt | nt
O=C(Nc1ccc(S(=O)(=O)N2CCCC2)cc1)c1ccccc1 | 1.6 | i | i | i | i | i | i | FGF22 TSA=i
Cc1ncoc1C(=O)N1CCCC(C(=O)c2cccc(C(F)(F)F)c2)C1 (stereo not given) | i | i | nt | i | i | nt | nt
O=C(N/N=C/c1c[nH]c2ccccc12)c1cccs1 | 2.2 | i | i | i | i | nt | i | FGF22 TSA=i
C/C(=N\NC(=O)c1ccc(NS(=O)(=O)c2cccs2)cc1)c1cccs1 | 1.5 | i | i | i | i | i | i
Cc1[nH]c2ccc(C(=O)OCC(=O)Nc3cccc(S(N)(=O)=O)c3)cc2c1C | 1.6 | i | i | i | i | nt | i | FGF22 TSA=i
Cc1ccc(S(=O)(=O)N[C@H]2C=C[C@H](CC(=O)N3CCc4ccccc4C3)O[C@H]2CO)cc1 | 1.3 | i | i | i | nt | i | i
O=C(NNC(=O)C1CCN(S(=O)(=O)c2ccccc2C(F)(F)F)CC1)c1ccccc1O | 2.6 | i | i | i | i | i | i
C[C@H](CO)N1C[C@H](C)[C@H](CN(C)S(C)(=O)=O)Oc2ccc(NC(=O)Nc3ccc4c(c3)OCO4)cc2C1=O | i | i | i | i | nt | nt | nt
C[C@@H]1CN([C@H](C)CO)S(=O)(=O)c2ccc(C3=CCCC3)cc2O[C@@H]1CN(C)C(=O)Nc1ccc2c(c1)OCO2 | 1.2 | i | i | i | i | i | i
Cc1ccc(N(CCC#N)C(=O)COC(=O)c2cc(C)no2)cc1 | 2.8 | nt | i | i | i | i | i
CN1CCN(C(=O)C[C@H]2C=C[C@@H](NC(=O)c3ccc4c(c3)OCO4)[C@H](CO)O2)CC1 | 1.2 | i | i | i | i | i | i
COc1ccc(N2CCN(CCOc3ccc4c(C)cc(=O)oc4c3)CC2)cc1 | 2.2 | i | i | i | i | nt | i
CN(Cc1ccccc1)C(=O)c1[nH]cnc1C(=O)NC1CCN(C(=O)OC(C)(C)C)CC1 | 2.5 | i | i | nt | i | i | i
CCc1cc(-c2n[nH]c(C)c2-c2ccc3c(c2)OCCO3)c(O)cc1O | nt | nt | nt | nt | nt | nt | nt | FGF22 TSA=i
CC1CC(C)(C)NC(=S)N1CC(=O)NCc1ccc(F)cc1 (stereo not given) | i | i | i | i | i | nt | nt
COc1ccc(Br)cc1S(=O)(=O)Nc1ncccc1C | 1.5 | i | i | i | i | i | i
c1ccc(-c2cc3nc(NCc4ccc5c(c4)OCO5)ccn3n2)cc1 | 35 | i | i | nt | nt | i | i
O=C(N/N=C/c1c[nH]c2ccccc12)c1ccc2c(c1)OCCO2 | 1.6 | i | i | i | i | i | i
COc1ccc(S(=O)(=O)Nc2ccc3c(c2)CC(=O)N([C@H](C)CO)C[C@@H](C)[C@H](CN(C)S(=O)(=O)c2ccc(C)cc2)O3)cc1 | i | i | i | i | nt | nt | nt
SMILES | FGF22 binding-1 | PGC1a acetyl inh | ERAP1 HTS inh | SIRT5 block | FN deposition inh | FGF22 binding-2 | TSA no protein | others
CC(C)NC(=O)Nc1ccc2c(c1)C(=O)N([C@H](C)CO)C[C@@H](C)[C@@H](CN(C)C(=O)Nc1ccc(F)cc1)O2 | nt | i | nt | nt | i | nt | nt
O=C(Nc1cc(Cl)cc(Cl)c1)N[C@@H]1CC[C@@H](CCNS(=O)(=O)c2cccc(F)c2)O[C@@H]1CO | 2.7! | i | i | i | i | i | i | FGF22 TSA=i
Cn1cc(Br)c(C(=O)Nc2sc3c(c2C#N)CCC3)n1 | i | i | i | i | i | nt | nt
O=C(C[C@H]1CC[C@H]2[C@@H](COC[C@H](O)CN2CC2CCOCC2)O1)NCC1CCCCC1 | 2.4 | i | i | i | i | i | i
O=C(C[C@@H]1C[C@@H]2c3cc(NC(=O)Nc4ccccc4)ccc3O[C@@H]2[C@@H](CO)O1)NCc1cccc(F)c1 | i | i | i | i | i | nt | nt
C[C@@H]1CN([C@H](C)CO)C(=O)c2cc(-c3cccc(F)c3)cnc2O[C@@H]1CN(C)Cc1cccc(F)c1 | nt | i | nt | nt | i | nt | nt
O=C(C[C@@H]1CC[C@@H](NC(=O)Nc2cccc(F)c2)[C@@H](CO)O1)NCC1CC1 | i | i | i | i | i | nt | nt
O=C(Nc1ccc(S(=O)(=O)N2CCCC2)cc1)c1cccs1 | 2.1 | i | i | i | i | i | i | FGF22 TSA=i
COCCN(C[C@@H]1[C@@H](c2ccccc2)[C@@H](CO)N1C(C)=O)C(=O)c1cccnc1 | i | i | i | i | i | nt | nt
CC(=O)Nc1ccc2sc(C)nc2c1 | 38 | i | nt | i | i | i | i
COc1cc(NC(=O)c2ccc3c(c2)OCCO3)ccc1NC(=O)c1cccs1 | 2.0 | i | i | i | nt | i | 10µM
S=C(Nc1ccc(N2CCOCC2)cc1)Nc1ccc2snnc2c1 | 1.6 | nt | i | i | nt | i | i
CCN(C[C@H]1[C@H](c2ccccc2)[C@H](CO)N1C(C)=O)C(=O)NC(C)C | i | i | i | i | nt | nt | nt
Cc1ccc(S(=O)(=O)Nc2ccc3c(c2)C(=O)N([C@@H](C)CO)C[C@@H](C)[C@@H](CN(C)S(=O)(=O)c2ccccc2)OCCCC[C@H](C)O3)cc1 | i | i | i | i | i | nt | nt
COc1cccc(NC(=O)N[C@H]2C=C[C@@H](CC(=O)N3CCN(C)CC3)O[C@H]2CO)c1 | 2.3 | i | i | i | nt | i | i
COc1ccc(NC(=O)Nc2ccc3c(c2)C(=O)N([C@@H](C)CO)C[C@@H](C)[C@@H](CN(C)C(=O)Nc2cccc4ccccc24)OCCCC[C@@H](C)O3)cc1 | i | i | i | i | i | nt | nt
C[C@@H]1CN([C@@H](C)CO)C(=O)c2cc(NS(=O)(=O)c3cn(C)cn3)ccc2O[C@@H](C)CCCCO[C@H]1CN(C)C(=O)c1ccccc1 | nt | i | i | i | i | nt | nt
CN1CCN(C(=O)C[C@H]2C=C[C@H](NC(=O)Cc3ccccn3)[C@@H](CO)O2)CC1 | i | i | i | i | i | nt | nt
